From PubChem
EP2 antag: blocks the human prostaglandin E2 receptor EP2; P43116; C6 glioma cells expressing human EP2, cAMP TR-FRET; cells stimulated with saturating PGE2; inhibition, % at 25 µM; actives 0.52% (n = 260,000);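 active means percent inhibition above 40 after rounding to a whole number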;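 further: rat C6 glioma host cells with rolipram phosphodiesterase inhibitor present; the protocol text gives 20 µM as final concentration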
NR2E3 ag-1: activates human NR2E3 receptor; Q9Y5X4; CHO-S Gal4-NCOR/VP16-NR2E3 two-hybrid, luciferase; inhibition of corepressor binding, % at 3.98 µM; actives 0.35% (n = 360,000);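 active means inhibition above the mean of all tested compounds plus 3 SD, cut at about 70% in these data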;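 further: higher means lower luciferase signal from less NR2E3 corepressor binding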
EP2 mod: modulators of human EP2 prostaglandin E2 receptor. P43116. EP2-expressing cells, cAMP HTRF FRET, PGE2 co-stimulation. induction, % at 25 µM. actives 0.83% (n = 260,000);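 active means compounds whose cAMP rise, as percent of the full-agonist control response, exceeds 60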;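 further: rat C6 glioma line stably carrying human EP2 under a CMV promoter; the protocol text gives 20 µM as final concentration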
JMJD2C inh: inhibitors of human GASC-1 (JMJD2C) demethylase; GST-JMJD2C(1-420) H3K9me3 demethylation, DELFIA europium; inhibition, % at 2.35 µM; actives 0.069% (n = 330,000); AID 2099;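 active means more than half of a compound's replicate wells show inhibition beyond 50%, single wells judged on their own value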;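 further: signal counts dimethyl H3K9 product captured on neutravidin plate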
Furin inhibitor: human furin inhibition. P09958. purified furin, fluorogenic substrate cleavage. inhibition, % at 20 µM or 30 µM. actives 0.061% (n = 220,000); in the data active means inhibition above about 25%
Target sequence (P09958 108-714 limits assumed): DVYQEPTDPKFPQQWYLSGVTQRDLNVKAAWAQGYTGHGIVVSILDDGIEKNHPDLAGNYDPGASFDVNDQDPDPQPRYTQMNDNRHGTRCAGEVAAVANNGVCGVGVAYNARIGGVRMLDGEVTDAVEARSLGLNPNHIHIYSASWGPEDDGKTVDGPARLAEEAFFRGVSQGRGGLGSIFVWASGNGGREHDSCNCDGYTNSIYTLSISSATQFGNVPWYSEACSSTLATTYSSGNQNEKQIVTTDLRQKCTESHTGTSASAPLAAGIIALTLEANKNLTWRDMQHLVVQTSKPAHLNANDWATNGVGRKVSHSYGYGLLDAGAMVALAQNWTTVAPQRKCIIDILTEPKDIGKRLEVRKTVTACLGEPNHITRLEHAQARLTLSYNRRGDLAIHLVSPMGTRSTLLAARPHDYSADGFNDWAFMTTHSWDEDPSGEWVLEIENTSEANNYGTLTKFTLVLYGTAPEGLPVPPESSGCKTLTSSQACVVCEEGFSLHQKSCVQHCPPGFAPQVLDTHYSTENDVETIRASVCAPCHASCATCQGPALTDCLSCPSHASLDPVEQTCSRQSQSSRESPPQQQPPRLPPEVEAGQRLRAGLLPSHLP
NR2E3 ag-2: agonists of human nuclear receptor NR2E3; Q9Y5X4; actives 0.12% (n = 320,000); GST-NR2E3/biotin-RetCOR TR-FRET, 1536-well; AID 2300; inhibition of corepressor binding, % at 4.78 µM;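 active means percent inhibition above the cutoff of mean plus 3 SD of all tested compounds, set per screening campaign, cut at about 20% in these data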
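Material: NR2E3–RetCOR corepressor complex / Amount: 1.35 nM GST-NR2E3 / Medium: Tris pH 7.5 / Compound: single nominal compound dose of 4.8 µM / Incubation: 5 h at 4 °C / Technique: TR-FRET, Eu(K)-anti-GST donor, streptavidin-D2 acceptor, ex 340, em 617/671 nm / Read-out basis: percent loss of FRET ratio relative to control wells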
NR2E3 ag conf: NR2E3 agonism confirmed in two-hybrid assay | CHO-S mammalian two-hybrid NR2E3-NCOR, luciferase luminescence | inhibition, % at 3.98 µM | shares compounds with NR2E3 ag-1 | actives 51% (n = 2,300);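 active means average inhibition above a cutoff equal to the mean inhibition of all tested compounds plus one SD, cut at about 70% in these data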
VP16 counter: reduces GAL4-VP16 reporter signal in NR2E3 counterscreen; actives 29% (n = 2,300); inhibition, % at 3.98 µM; CHO-S GAL4-VP16 luciferase reporter, luminescence; AID 624379; shares compounds with NR2E3 ag-1;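 active means mean inhibition above a cutoff equal to the average over all tested compounds plus one standard deviation, cut at about 70% in these data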;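 further: luciferase from a UAS reporter driven by GAL4-VP16 transactivation; higher means less reporter light so more repression of VP16 activity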
Large screens that a line does not name were inactive (follow-up assays come after a bar, where shown). Sampled rows, rich in hits. Any-hit rate of the full collection: about 1.3%.

COc1cccc(/C=C2/SC(=S)N(CCCC(=O)Nc3ccc(O)cc3)C2=O)c1	none (no result: EP2 antag, EP2 mod, Furin inhibitor) | NR2E3 ag conf inactive | VP16 counter inactive
Cc1ccc2nc(NCc3ccccc3)c(C=NCc3cccnc3)c(=O)n2c1	none
c1ccc2c(c1)oc1c(NCc3ccc4c(c3)OCO4)ncnc12	NR2E3 ag-1 73 | NR2E3 ag conf 90 | VP16 counter 75
CC(=O)c1cn(CC(=O)N2CCc3ccccc3C2)c2ccccc12	none (no result: NR2E3 ag-1, JMJD2C inh, Furin inhibitor, NR2E3 ag-2)
CC(Sc1nc2ccccc2c(=O)n1C)C(=O)N(C)C1CCCCC1 (stereo unspecified)	NR2E3 ag-1 95 (no result: EP2 antag, EP2 mod, Furin inhibitor) | NR2E3 ag conf 92 | VP16 counter 76
Cc1ccc(C=C2SC(=S)N(CCCC(=O)Nc3cccc(C(=O)O)c3)C2=O)cc1	NR2E3 ag-1 73 (no result: EP2 antag, EP2 mod, JMJD2C inh, Furin inhibitor, NR2E3 ag-2) | NR2E3 ag conf inactive | VP16 counter 88
COc1ccc(/C=C2\SC(=O)N(CCCC(=O)Nc3cc(Cl)ccc3C(=O)O)C2=O)cc1	NR2E3 ag-1 88 (no result: EP2 antag, EP2 mod, JMJD2C inh, Furin inhibitor, NR2E3 ag-2) | NR2E3 ag conf 80 | VP16 counter 87
Cc1nc(NC(=O)C2CCCCC2)sc1C(=O)Nc1ccc2c(c1)OCCO2	none (no result: NR2E3 ag-1, JMJD2C inh, Furin inhibitor, NR2E3 ag-2)
CCc1ccc(-c2nc(CSCC(=O)NC3CC3)c(C)o2)cc1	NR2E3 ag-1 111 (no result: EP2 antag, EP2 mod, Furin inhibitor) | NR2E3 ag conf 98 | VP16 counter 97
Cc1cc(NC(=O)c2ccc(-c3ccccc3[N+](=O)[O-])o2)no1	none (no result: EP2 antag, EP2 mod, Furin inhibitor, NR2E3 ag-2)
COc1ccc(N(C(C)C(=O)N2CCC(C(N)=O)CC2)S(C)(=O)=O)cc1 (stereo unspecified)	none (no result: NR2E3 ag-1, JMJD2C inh, Furin inhibitor, NR2E3 ag-2)
CCOC(=O)C1=C(C)OC(N)=C(C#N)C1c1cc2ccc(C)cc2[nH]c1=O (stereo unspecified)	none (no result: NR2E3 ag-1, JMJD2C inh, Furin inhibitor, NR2E3 ag-2)
CCOC(=O)N1CCN(c2ccnc3cc(Cl)ccc23)CC1	none (no result: EP2 antag, EP2 mod, Furin inhibitor)
COc1ccc(NC(=O)C2CCCN(c3nc(C)cc(C)n3)C2)cc1OC (stereo unspecified)	none (no result: NR2E3 ag-1, JMJD2C inh, Furin inhibitor, NR2E3 ag-2)
Cc1ccc(/C=C2\SC(=S)N(CCCC(=O)Nc3cccc(C(=O)O)c3)C2=O)cc1	NR2E3 ag-1 85 (no result: EP2 antag, EP2 mod, Furin inhibitor) | NR2E3 ag conf inactive | VP16 counter 89
CC(C)c1cc2c(c(O)c1O)[C@@]13CCCC(C)(C)C1CC2OC3=O (stereo partly specified)	NR2E3 ag-1 85 (no result: EP2 antag, EP2 mod, Furin inhibitor) | NR2E3 ag conf 92 | VP16 counter inactive
COc1cccc(/C=C2\SC(=S)N(CCCC(=O)Nc3ccc(C(=O)O)cc3)C2=O)c1	none (no result: EP2 antag, EP2 mod, Furin inhibitor)
COc1ccc2nc(C)cc(SCC(NC(C)=O)C(=O)OC(C)C)c2c1 (stereo unspecified)	none
CC(C)C(=O)N1CCN(c2ccc(NC(=O)COc3ccc(Cl)cc3)cc2)CC1	none (no result: NR2E3 ag-1, JMJD2C inh, Furin inhibitor, NR2E3 ag-2)
CCCC(=O)N1CCN(c2ccc(NC(=O)c3ccc([N+](=O)[O-])o3)cc2)CC1	none (no result: NR2E3 ag-2) | NR2E3 ag conf inactive | VP16 counter inactive
CCn1c(CNc2ccc(C)cc2)nnc1SCC(=O)NC(C)(C)C	none (no result: NR2E3 ag-1, JMJD2C inh, Furin inhibitor, NR2E3 ag-2)
CC(C)c1c(O)c(-c2cc3c(c(C(C)C)c2O)CCC2C(C)(C)CCC[C@]32C)cc2c1CCC1C(C)(C)CCC[C@]21C (stereo partly specified)	none (no result: NR2E3 ag-1, JMJD2C inh, Furin inhibitor, NR2E3 ag-2)
COc1ccc(OC)c2c1C(=O)C(Cl)=C(Cl)C2=O	EP2 antag 112, NR2E3 ag-1 102 | NR2E3 ag conf 99 | VP16 counter inactive
c1ccc2c(c1)CCN(c1ncnc3c1[nH]c1ccccc13)C2	NR2E3 ag-1 89 (no result: EP2 antag, Furin inhibitor) | NR2E3 ag conf 95 | VP16 counter 88
CCn1c(=O)oc2cc(S(=O)(=O)NCc3cc(C)cc4c(C)c(C)[nH]c34)ccc21	none (no result: NR2E3 ag-1, JMJD2C inh, Furin inhibitor, NR2E3 ag-2)
Cc1ccc2c(c1)C(C)CC(C)(C)N2C(=O)Cn1ncc2c3sc(C)cc3n(C)c2c1=O (stereo unspecified)	none (no result: EP2 antag, NR2E3 ag-1, JMJD2C inh, Furin inhibitor, NR2E3 ag-2)
Cc1nc2sc3c(c2c2nn(CC(=O)NC4CC4)c(=O)n12)CCC(C)C3 (stereo unspecified)	none (no result: EP2 antag, NR2E3 ag-1, JMJD2C inh, Furin inhibitor, NR2E3 ag-2)
CC(C)c1ccc(C(C)NC(=S)NC2CCCCC2)cc1 (stereo unspecified)	none (no result: EP2 antag, EP2 mod, Furin inhibitor, NR2E3 ag-2) | NR2E3 ag conf inactive | VP16 counter inactive
CCC(=O)Nc1ccc(F)c(Cl)c1	none
Cc1onc(-c2ccccc2)c1C(=O)Nc1ncc([N+](=O)[O-])s1	NR2E3 ag-1 101 (no result: Furin inhibitor) | NR2E3 ag conf 99 | VP16 counter 81
